Among the data in ChEMBL document CHEMBL1250525, “Structure-activity relationships in 1,4-benzodioxan-related compounds. 10. Novel α1-adrenoreceptor antagonists related to openphendioxan: synthesis, biological evaluation, and α1d computational study” (Bioorg Med Chem, 2010) are pKb values, retold here.

The target in assay [1] is T1, Alpha-1D adrenergic receptor (Rattus norvegicus) (UniProt P23944).
T1 sequence (whole entry): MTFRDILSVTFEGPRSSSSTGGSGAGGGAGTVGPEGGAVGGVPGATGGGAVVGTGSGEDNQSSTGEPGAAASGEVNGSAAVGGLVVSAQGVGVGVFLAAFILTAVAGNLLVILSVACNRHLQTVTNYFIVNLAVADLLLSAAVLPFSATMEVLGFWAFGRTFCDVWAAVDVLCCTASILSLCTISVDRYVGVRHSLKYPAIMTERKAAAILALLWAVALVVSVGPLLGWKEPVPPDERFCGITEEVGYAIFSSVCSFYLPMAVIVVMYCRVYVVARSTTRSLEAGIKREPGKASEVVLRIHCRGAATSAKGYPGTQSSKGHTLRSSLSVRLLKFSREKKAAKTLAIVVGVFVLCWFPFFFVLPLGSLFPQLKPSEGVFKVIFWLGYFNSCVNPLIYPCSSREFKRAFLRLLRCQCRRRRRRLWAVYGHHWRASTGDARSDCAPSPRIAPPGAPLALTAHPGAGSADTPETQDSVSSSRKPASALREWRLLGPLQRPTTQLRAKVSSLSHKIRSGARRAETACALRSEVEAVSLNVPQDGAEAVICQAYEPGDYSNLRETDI
The assay can be described thus: Antagonist activity at adrenergic Alpha-1D receptor in Wistar rat thoracic aorta assessed as inhibition of (-)-noradrenaline-indcuced contraction. The assay is classed as functional, tissue-based.

The target in assay [2] is T2, Alpha-1A adrenergic receptor (Rattus norvegicus) (UniProt P43140).
T2 sequence (whole entry): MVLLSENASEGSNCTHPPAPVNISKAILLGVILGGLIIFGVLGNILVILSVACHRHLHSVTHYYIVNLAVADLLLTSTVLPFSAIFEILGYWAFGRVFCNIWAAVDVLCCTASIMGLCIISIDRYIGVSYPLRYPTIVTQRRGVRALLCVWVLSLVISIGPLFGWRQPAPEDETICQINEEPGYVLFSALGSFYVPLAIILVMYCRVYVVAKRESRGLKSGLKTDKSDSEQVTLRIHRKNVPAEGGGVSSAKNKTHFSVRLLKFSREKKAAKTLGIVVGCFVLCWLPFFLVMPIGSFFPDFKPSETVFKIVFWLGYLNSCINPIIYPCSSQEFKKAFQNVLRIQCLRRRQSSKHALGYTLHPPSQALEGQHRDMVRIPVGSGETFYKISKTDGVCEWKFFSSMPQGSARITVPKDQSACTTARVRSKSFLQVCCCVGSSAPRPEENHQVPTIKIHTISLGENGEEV
The assay can be described thus: Antagonist activity at adrenergic alpha1A receptor in Wistar rat vas deference assessed as inhibition of (-)-noradrenaline-indcuced contraction. The assay is classed as functional. The method, boiled down: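 Tissue in Tyrode with 0.1 µM cocaine, equilibrated 60 min with washes every 15 min, primed twice with 10 µM noradrenaline. A noradrenaline curve gave the basal response. Antagonist 30 min, then 30 min washing, then a new agonist curve.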

The target of assay [3] is T3, Alpha-1B adrenergic receptor (Rattus norvegicus) (UniProt P15823).
T3 sequence (whole entry): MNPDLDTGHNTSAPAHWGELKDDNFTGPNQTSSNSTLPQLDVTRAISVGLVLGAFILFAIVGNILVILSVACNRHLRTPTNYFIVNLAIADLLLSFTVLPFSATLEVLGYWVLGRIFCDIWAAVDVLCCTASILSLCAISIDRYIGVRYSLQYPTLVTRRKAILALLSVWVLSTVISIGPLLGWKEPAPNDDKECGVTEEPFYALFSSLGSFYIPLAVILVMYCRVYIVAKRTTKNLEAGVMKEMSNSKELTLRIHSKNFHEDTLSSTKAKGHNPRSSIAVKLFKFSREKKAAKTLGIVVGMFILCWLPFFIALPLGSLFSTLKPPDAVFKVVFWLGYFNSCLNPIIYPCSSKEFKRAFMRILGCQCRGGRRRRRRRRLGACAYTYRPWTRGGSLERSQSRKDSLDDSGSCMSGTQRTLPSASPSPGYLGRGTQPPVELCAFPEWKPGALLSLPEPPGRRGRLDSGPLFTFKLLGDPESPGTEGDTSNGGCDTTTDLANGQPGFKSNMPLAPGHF
The assay can be described thus: Antagonist activity at adrenergic Alpha-1B receptor in Wistar rat spleen assessed as inhibition of […]-indcuced contraction. The assay is classed as functional, tissue-based.

For orientation: pKb means the negative decadic logarithm of the Kb, by convention in mol/L. Regarding `COc1cccc(OC)c1OCCNCC1COc2ccccc2O1` (stereo unspecified), the negative logarithm of the Kb (pKb) worked out at 8.8 in assay [1], 9.51 in assay [2] and 8.16 in assay [3].
In the same order, the values of `COc1cccc(OC)c1OCCNCCOc1ccccc1OCc1ccccc1` are 9.37, 8.39 and 8.3.
